From ChEMBL document CHEMBL4304743, “Discovery of ( E)- N1-(3-Fluorophenyl)- N3-(3-(2-(pyridin-2-yl)vinyl)-1 H-indazol-6-yl)malonamide (CHMFL-KIT-033) as a Novel c-KIT T670I Mutant Selective Kinase Inhibitor for Gastrointestinal Stromal Tumors (GISTs)” (J Med Chem, 2019)
The source made the active and inactive calls. The calls are words filed in the database; no cut-off is given here.

Columns and labels:
[1] = test system: Mast/stem cell growth factor receptor Kit (Homo sapiens), P10721 [V559A]; assay: Inhibition of TEL fused c-KIT V559A mutant (unknown origin) transfected in mouse BAF3 cells assessed as growth inhibition after 72 hrs by CCK8 assay; assay type: cell-based
Procedure, shortened: (§1)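 Tel-c-KIT-transformed BaF3 lines (IL-3 independent) kept in RPMI 1640 with 10% FBS, 2% L-glutamine and pen/strep. Cells at 1.5 to 5 × 10^4 cells/mL mixed with graded compound and incubated 72 h at 37 °C, 5% CO2. Viability by CCK-8 absorbance at 450 nm, normalized to DMSO. GI50 from dose–response fit.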

[2] = test system: Mast/stem cell growth factor receptor Kit (Homo sapiens), P10721 [T670I]; assay: Inhibition of TEL fused c-KIT T670I mutant (unknown origin) transfected in mouse BAF3 cells assessed as growth inhibition after 72 hrs by CCK8 assay; assay type: cell-based; procedure, shortened: as §1
[3] = target: Casein kinase I isoform alpha (Homo sapiens, UniProt P48729); assay: Binding affinity to wild-type human partial length CSNK1A1 (M1 to L301 residues) expressed in mammalian expression system assessed as enzyme remaining activity at 1 uM by Kinomescan assay relative to control
Procedure, shortened: (§2)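 KINOMEscan competition binding panel of 468 kinases and mutants, compound at 1 μM; binding reported as percent of control.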

[4] = Tmax in Sprague-Dawley rat at 1 mg/kg, iv measured after 2 to 720 mins by LC-tandem mass spectrometry analysis; assay type: ADME, organism-based; settings: in vivo
Procedure, shortened: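 Male Sprague–Dawley rats (190-210 g), fasted 12 h, given 1 mg/kg i.v. or 10 mg/kg p.o. in DMSO/5% glucose water (1:9). Blood sampled at 2–720 min (i.v.) or 5–720 min (p.o.). Plasma proteins precipitated with methanol using caffeine internal standard, then LC-MS/MS. Noncompartmental analysis; F = AUC0-∞ ratio corrected for dose; triplicate ±SD.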

Mus musculus = assay: Inhibition of c-KIT phosphorylation at Y719 residue in tumor of human GIST5R cells xenografted in nude mouse at 100 mg/kg, po administered as single dose and measured after 2 hrs; assay type: functional, organism-based
Procedure, shortened: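 Female nu/nu mice bearing subcutaneous GIST-5R xenografts (cells in Matrigel, right flank) given one oral gavage dose of 100 mg/kg in HKI suspension (0.5% methocellulose/0.4% Tween80 in ddH2O). Tumors collected over a 2 h time course; p-c-KIT, p-ERK and p-AKT assessed by Western blot; plasma drug levels monitored in parallel.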

[5] = target: Mast/stem cell growth factor receptor Kit (Homo sapiens, UniProt P10721); assay: Inhibition of wild-type His-tagged c-KIT (unknown origin) expressed in baculovirus infected sf9 cells pre-incubated for 60 mins followed by ATP addition and measured after 1 hr by Z-LYTE assay
[6] = test system: Mast/stem cell growth factor receptor Kit (Homo sapiens), P10721 [UNDEFINED MUTATION]; assay: Inhibition of c-KIT 560 to 578 deletion/T670I double mutant in human GIST5R cells assessed as reduction in c-KIT autophosphorylation at Y719 residue at 0.1 uM to 3 uM after 1 hr by Western blot analysis; assay type: cell-based
Procedure, shortened: (§3)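 Serial compound dilutions applied for 1 h to GIST-T1, GIST-T1-T670I (CRISPR/Cas9 T670I knock-in, clone confirmed by Sanger sequencing) or GIST-5R cells in DMEM with 10% FBS. Cells then lysed and phospho-proteins detected by standard Western blotting.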

GISTT1 [7] = assay: Induction of apoptosis in human GISTT1 cells harboring c-KIT 560 to 578 deletion mutant assessed as increase in cleaved PARP level after 24 hrs by Western blot analysis; assay type: functional, cell-based
Procedure, shortened: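 GIST cells grown in DMEM with 10% FBS, treated 24 h with serially diluted compound; apoptosis read by Western blot for PARP, with GAPDH as loading control.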

[8] = Apparent volume of distribution in Sprague-Dawley rat at 10 mg/kg, po measured after 5 to 720 mins by LC-tandem mass spectrometry analysis; assay type: ADME, organism-based; settings: in vivo
Procedure, shortened: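 Male Sprague-Dawley rats (190-210 g), fasted 12 h, randomized into two groups: 1 mg/kg i.v. or 10 mg/kg p.o., both formulated in 10% DMSO/90% of 5% glucose water. Blood sampled at 2-720 min (i.v.) or 5-720 min (p.o.). Plasma protein-precipitated with methanol, caffeine internal standard, LC-MS/MS. Noncompartmental analysis; triplicate, ±SD.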

[9] = target: Macrophage colony-stimulating factor 1 receptor (Homo sapiens, UniProt P07333); assay: Inhibition of wild-type human partial length CSF1R (I564 to S939 residues) expressed in bacterial expression system after 1 hr by Z-LYTE assay
[10] = test system: Mast/stem cell growth factor receptor Kit (Homo sapiens), P10721 [UNDEFINED MUTATION]; assay: Inhibition of c-KIT 560 to 578 deletion/T670I double mutant in human GISTT1 cells assessed as reduction in AKT phosphorylation at S473 residue at 0.1 uM to 3 uM after 1 hr by Western blot analysis; assay type: cell-based; procedure, shortened: as §3
[11] = Cmax in mouse at 1 mg/kg, iv measured after 2 to 720 mins by LC-tandem mass spectrometry analysis; assay type: ADME, organism-based; design: dose 1 mg/kg, route intravenous; settings: in vivo
Procedure, shortened: (§4)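 Mice dosed 1 mg/kg i.v. or 10 mg/kg p.o.; plasma drug levels by LC-MS/MS, parameters by noncompartmental analysis; values not from triplicate testing.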

GISTT1 [12] = assay: Antiproliferative activity against human GISTT1 cells harboring c-KIT 560 to 578 deletion mutant incubated for 72 hrs by CCK8 assay; assay type: functional; settings: GISTT1, 72 h
Procedure, shortened: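 Adherent GIST cells seeded at 1.5-5 × 10^4 cells/mL and left overnight at 37 °C, 5% CO2. Medium then replaced with medium holding serial compound dilutions; 72 h incubation. Viability by CCK-8, absorbance at 450 nm, normalized to DMSO control; GI50 from dose-response fit.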

[13] = test system: Mast/stem cell growth factor receptor Kit (Homo sapiens), P10721 [UNDEFINED MUTATION]; assay: Inhibition of c-KIT 560 to 578 deletion/T670I double mutant in human GIST5R cells assessed as reduction in S6 phosphorylation at S235/S236 residue at 0.1 uM to 3 uM after 1 hr by Western blot analysis; assay type: cell-based; procedure, shortened: as §3
[14] = target: Serine/threonine-protein kinase Nek1 (Homo sapiens) (UniProt Q96PY6); assay: Binding affinity to wild-type human partial length NEK1 (M1 to K278 residues) expressed in bacterial expression system assessed as enzyme remaining activity at 1 uM by Kinomescan assay relative to control; procedure, shortened: as §2
[15] = Tmax in mouse at 1 mg/kg, iv measured after 2 to 720 mins by LC-tandem mass spectrometry analysis; assay type: ADME, organism-based; settings: in vivo
[16] = Drug level in plasma of nude mouse xenograted with human GIST5R cells at 100 mg/kg, po administered as single dose and measured at 30 mins; assay type: ADME, organism-based; settings: in vivo, 0.5 h
Procedure, shortened: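 GIST-5R xenograft nu/nu mice given a single 100 mg/kg oral dose; plasma drug concentration followed over a time course alongside tumor p-c-KIT, p-ERK and p-AKT.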

[17] = AUC (0 to t) in mouse at 1 mg/kg, iv measured after 2 to 720 mins by LC-tandem mass spectrometry analysis; assay type: ADME, organism-based; settings: in vivo; procedure, shortened: as §4

Sequence of Mast/stem cell growth factor receptor Kit (Homo sapiens), P10721 [UNDEFINED MUTATION] (P10721 whole entry, looked up, stated change not applied, the tested form may be a part): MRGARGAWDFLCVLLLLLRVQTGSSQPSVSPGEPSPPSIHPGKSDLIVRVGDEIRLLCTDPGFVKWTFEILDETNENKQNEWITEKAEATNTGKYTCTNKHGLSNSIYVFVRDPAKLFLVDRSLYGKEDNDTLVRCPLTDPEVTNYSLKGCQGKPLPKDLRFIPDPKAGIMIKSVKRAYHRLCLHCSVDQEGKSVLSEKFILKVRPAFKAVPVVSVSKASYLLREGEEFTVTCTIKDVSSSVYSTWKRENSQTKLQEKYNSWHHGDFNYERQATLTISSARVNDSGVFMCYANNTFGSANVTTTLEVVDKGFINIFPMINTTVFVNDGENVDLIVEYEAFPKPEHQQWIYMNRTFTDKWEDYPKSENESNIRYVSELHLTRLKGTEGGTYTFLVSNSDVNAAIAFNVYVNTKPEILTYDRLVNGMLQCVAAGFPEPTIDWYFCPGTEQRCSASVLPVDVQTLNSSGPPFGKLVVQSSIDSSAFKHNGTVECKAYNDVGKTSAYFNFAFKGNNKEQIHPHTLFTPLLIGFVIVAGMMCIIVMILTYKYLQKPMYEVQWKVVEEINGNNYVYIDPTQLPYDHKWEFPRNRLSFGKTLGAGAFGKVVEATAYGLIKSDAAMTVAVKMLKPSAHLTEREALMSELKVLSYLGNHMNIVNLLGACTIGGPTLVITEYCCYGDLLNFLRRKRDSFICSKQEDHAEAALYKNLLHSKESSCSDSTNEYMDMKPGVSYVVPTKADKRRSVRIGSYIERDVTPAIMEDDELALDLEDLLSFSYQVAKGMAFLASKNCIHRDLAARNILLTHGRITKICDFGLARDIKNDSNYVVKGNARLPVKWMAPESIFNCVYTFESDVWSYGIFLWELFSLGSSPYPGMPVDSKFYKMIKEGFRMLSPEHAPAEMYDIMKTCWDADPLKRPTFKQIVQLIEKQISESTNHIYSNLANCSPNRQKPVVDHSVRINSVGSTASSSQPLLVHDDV
Sequence of Mast/stem cell growth factor receptor Kit (Homo sapiens), P10721 [T670I] (P10721 whole entry T670I, the tested form may be a part, canonical isoform): as the sequence (P10721 whole entry, looked up, stated change not applied, the tested form may be a part) above, with T670I counted along it
Sequence of Macrophage colony-stimulating factor 1 receptor (P07333 whole entry, the tested form may be a part): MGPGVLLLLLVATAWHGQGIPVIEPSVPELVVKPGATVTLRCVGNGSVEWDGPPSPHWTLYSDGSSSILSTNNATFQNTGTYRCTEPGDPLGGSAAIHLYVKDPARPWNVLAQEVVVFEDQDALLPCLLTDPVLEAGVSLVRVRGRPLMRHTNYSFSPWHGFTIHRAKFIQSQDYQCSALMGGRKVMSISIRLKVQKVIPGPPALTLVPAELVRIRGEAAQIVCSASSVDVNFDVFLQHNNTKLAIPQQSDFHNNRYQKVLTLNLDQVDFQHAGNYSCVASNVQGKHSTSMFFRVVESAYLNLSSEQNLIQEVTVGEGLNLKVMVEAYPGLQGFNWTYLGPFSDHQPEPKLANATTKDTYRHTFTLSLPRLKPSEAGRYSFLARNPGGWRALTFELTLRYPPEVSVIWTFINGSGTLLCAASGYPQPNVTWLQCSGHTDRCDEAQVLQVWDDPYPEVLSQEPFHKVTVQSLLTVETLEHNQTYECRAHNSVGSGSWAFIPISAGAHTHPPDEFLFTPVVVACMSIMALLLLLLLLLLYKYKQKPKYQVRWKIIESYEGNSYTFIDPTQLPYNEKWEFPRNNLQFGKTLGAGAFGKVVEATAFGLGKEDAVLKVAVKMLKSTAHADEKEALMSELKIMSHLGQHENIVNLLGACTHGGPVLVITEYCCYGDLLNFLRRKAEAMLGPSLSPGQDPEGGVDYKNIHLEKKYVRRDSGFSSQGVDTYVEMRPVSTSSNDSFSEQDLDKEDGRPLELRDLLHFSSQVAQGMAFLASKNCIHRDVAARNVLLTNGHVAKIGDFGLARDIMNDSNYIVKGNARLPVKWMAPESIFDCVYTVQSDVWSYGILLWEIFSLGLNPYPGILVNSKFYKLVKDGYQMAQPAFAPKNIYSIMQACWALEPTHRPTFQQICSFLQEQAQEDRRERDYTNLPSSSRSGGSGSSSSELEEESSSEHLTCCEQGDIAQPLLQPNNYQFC
Sequence of Mast/stem cell growth factor receptor Kit (P10721 whole entry): as the sequence (P10721 whole entry, looked up, stated change not applied, the tested form may be a part) above
Sequence of Mast/stem cell growth factor receptor Kit (Homo sapiens), P10721 [V559A] (P10721 whole entry V559A, the tested form may be a part): as the sequence (P10721 whole entry, looked up, stated change not applied, the tested form may be a part) above, with V559A counted along it
Sequence of Serine/threonine-protein kinase Nek1 (Homo sapiens) (Q96PY6 whole entry, the tested form may be a part): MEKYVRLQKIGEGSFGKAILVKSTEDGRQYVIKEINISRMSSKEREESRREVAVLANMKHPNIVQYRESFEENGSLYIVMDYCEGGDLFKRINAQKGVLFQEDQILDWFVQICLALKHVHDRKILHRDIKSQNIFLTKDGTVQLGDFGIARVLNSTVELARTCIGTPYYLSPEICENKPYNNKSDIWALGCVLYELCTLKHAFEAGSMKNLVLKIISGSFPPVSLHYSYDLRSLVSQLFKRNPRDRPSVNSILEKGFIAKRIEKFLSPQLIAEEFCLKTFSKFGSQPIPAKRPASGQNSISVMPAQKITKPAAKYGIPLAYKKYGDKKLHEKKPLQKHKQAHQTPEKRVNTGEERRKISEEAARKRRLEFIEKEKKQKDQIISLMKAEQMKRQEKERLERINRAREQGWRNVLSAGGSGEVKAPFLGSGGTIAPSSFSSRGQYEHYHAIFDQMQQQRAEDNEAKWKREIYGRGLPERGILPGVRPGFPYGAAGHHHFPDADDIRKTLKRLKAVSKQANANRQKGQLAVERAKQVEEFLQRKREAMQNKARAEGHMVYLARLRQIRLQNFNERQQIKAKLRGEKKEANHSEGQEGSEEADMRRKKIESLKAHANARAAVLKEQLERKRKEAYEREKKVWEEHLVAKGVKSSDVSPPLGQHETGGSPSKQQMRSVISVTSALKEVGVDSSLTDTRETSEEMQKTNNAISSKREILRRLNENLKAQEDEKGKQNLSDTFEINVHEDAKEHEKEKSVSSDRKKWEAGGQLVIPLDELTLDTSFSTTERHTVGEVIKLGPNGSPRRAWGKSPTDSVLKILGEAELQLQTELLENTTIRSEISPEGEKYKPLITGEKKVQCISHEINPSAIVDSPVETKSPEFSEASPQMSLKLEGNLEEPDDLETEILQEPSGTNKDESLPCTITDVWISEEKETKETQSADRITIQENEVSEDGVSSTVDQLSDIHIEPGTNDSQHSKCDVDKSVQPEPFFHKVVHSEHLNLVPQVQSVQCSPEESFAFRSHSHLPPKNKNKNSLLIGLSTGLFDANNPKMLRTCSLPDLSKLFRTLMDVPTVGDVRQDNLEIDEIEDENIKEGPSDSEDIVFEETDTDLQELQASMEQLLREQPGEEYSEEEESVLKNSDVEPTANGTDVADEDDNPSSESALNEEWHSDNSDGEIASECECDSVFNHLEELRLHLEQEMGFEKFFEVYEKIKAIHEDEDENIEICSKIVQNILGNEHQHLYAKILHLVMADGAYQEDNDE
Sequence of Casein kinase I isoform alpha (P48729 2-337 limits assumed): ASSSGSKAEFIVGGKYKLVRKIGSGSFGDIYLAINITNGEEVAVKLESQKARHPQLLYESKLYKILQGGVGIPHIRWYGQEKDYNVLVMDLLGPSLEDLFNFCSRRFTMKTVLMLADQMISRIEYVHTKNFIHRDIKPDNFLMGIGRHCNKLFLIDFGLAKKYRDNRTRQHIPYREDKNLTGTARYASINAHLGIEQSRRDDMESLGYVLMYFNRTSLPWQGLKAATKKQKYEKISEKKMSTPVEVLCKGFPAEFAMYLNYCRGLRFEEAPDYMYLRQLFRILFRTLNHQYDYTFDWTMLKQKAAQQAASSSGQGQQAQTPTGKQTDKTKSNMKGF

O=C(CC(=O)Nc1ccc2c(/C=C/c3ccccn3)n[nH]c2c1)Nc1cccc(F)c1 gave a GI50 [1] of 31 nM, a GI50 [2] of 44 nM and an Activity [3] of 0.2%. The Tmax [4] was 1.02 min, the inhibition (Mus musculus) was “inactive” and the IC50 [5] was 536 nM. For the same molecule, the inhibition [6] was “Active”, the Activity (GISTT1 [7]) was “Dose-dependent effect” and the Vz [8] was 86.8 L/kg. For the same molecule, the IC50 [9] was 14.2 to 14.3 nM, the inhibition [10] was “Active” and the Cmax [11] was 3020 ng/mL. The GI50 (GISTT1 [12]) was 52 nM, the inhibition [13] was “Active” and the Activity [14] was 0%. The Tmax [15] was 1.8 min, the Drug uptake [16] was “Active” and the AUC(0-t) [17] was 898 ng·h/mL.
